Experimental data published in ChEMBL document CHEMBL4229550, “An antimycobacterial pleuromutilin analogue effective against dormant bacilli” (Bioorg Med Chem, 2018).
Converted amounts (≈) assume the structure as drawn. The source made the active and inactive calls. The rule behind the calls is not given here.

Legend:
[1] = test system: Vero; test: Cytotoxicity against African green monkey Vero cells assessed as reduction in cell viability after 72 hrs by MTT assay; type: cell-based; details: Chlorocebus sabaeus
In short: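 Vero cells were grown in complete EMEM with 10% FBS and exposed for 72 h to 0.78–200 µg/mL. The medium was then swapped for phenol-red-free EMEM and MTT was added. Formazan absorbance was read at 570 nm to give IC50.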

[2] = test system: Mycobacterium tuberculosis; test: Bactericidal activity against replicating Mycobacterium tuberculosis H37Rv incubated for 15 days under aerobic condition by MABA; type: functional; details: 360 h
In short: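 Mtb H37Rv grown in 7H9/OADC at 37 °C with shaking to OD600 0.5. The 0.5-OD culture is exposed aerobically to serial dilutions for 15 days at 37 °C. Resazurin (0.02% stock) is then added for 4 h at 37 °C with shaking.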

[3] = test system: Mycolicibacterium smegmatis; test: Antibacterial activity against Mycobacterium smegmatis ATCC 607 incubated for 48 hrs under aerobic condition by MABA; type: functional; details: ATCC 607, 48 h, read-out: MIC100
In short: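 Mid-log culture at OD 0.5 was incubated with serial dilutions aerobically at 37 °C for 48 h. Resazurin was then added from a 0.08% stock for 1 h. MIC100 was the lowest concentration that stayed blue; absorbance was also read at 570/600 nm.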

[4] = test system: Mycolicibacterium smegmatis; test: Bactericidal activity against Mycobacterium smegmatis ATCC 607 incubated for 48 hrs under aerobic condition by MABA; type: functional; details: ATCC 607, 48 h
[5] = test system: Staphylococcus aureus; test: Bactericidal activity against Staphylococcus aureus incubated for 24 hrs under aerobic condition by MABA; type: functional
[6] = test system: Staphylococcus aureus; test: Antibacterial activity against Staphylococcus aureus ATCC 25923 incubated for 24 hrs under aerobic condition by MABA; type: functional; details: ATCC 25923, 24 h, read-out: MIC100
In short: (§1)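 Mid-log cultures at OD 0.5 were exposed to serial dilutions under aerobic conditions at 37 °C for 24 h. Resazurin was then added from a 0.08% stock for 1 h. MIC100 was the lowest concentration where the dye stayed blue (pink means growth). Absorbance was also read at 570 and 600 nm.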

[7] = test system: Staphylococcus aureus; test: Bactericidal activity against Staphylococcus aureus ATCC 25923 incubated for 24 hrs under aerobic condition by MABA; type: functional; details: ATCC 25923, 24 h
[8] = test system: Staphylococcus aureus; test: Bactericidal activity against Staphylococcus aureus BAA 2094 incubated for 24 hrs under aerobic condition by MABA; type: functional; details: BAA 2094, 24 h
[9] = test system: Staphylococcus aureus; test: Antibacterial activity against Staphylococcus aureus BAA 1683 incubated for 24 hrs under aerobic condition by MABA; type: functional; details: BAA 1683, 24 h, read-out: MIC100; in short: as §1
[10] = test system: Staphylococcus aureus; test: Bactericidal activity against Staphylococcus aureus BAA 1683 incubated for 24 hrs under aerobic condition by MABA; type: functional; details: BAA 1683, 24 h
[11] = test system: Staphylococcus aureus; test: Antibacterial activity against Staphylococcus aureus BAA 44 incubated for 24 hrs under aerobic condition by MABA; type: functional; details: BAA 44, 24 h, read-out: MIC100; in short: as §1
[12] = test system: Staphylococcus aureus; test: Bactericidal activity against Staphylococcus aureus BAA 44 incubated for 24 hrs under aerobic condition by MABA; type: functional; details: BAA 44, 24 h
[13] = test system: Enterococcus faecalis; test: Antibacterial activity against Enterococcus faecalis ATCC 349 incubated for 24 hrs under aerobic condition by MABA; type: functional; details: ATCC 349, 24 h, read-out: MIC100; in short: as §1
[14] = test system: Enterococcus faecalis; test: Bactericidal activity against Enterococcus faecalis ATCC 349 incubated for 24 hrs under aerobic condition by MABA; type: functional; details: ATCC 349, 24 h
[15] = test system: Enterococcus faecalis; test: Antibacterial activity against Enterococcus faecalis ATCC 19433 incubated for 24 hrs under aerobic condition by MABA; type: functional; details: ATCC 19433, 24 h, read-out: MIC100; in short: as §1
[16] = test system: Enterococcus faecalis; test: Bactericidal activity against Enterococcus faecalis ATCC 19433 incubated for 24 hrs under aerobic condition by MABA; type: functional; details: ATCC 19433, 24 h
[17] = test system: Clostridioides difficile; test: Bactericidal activity against Clostridium difficile ATCC 700057 incubated for 24 hrs […] by MABA; type: functional; details: ATCC 700057, 24 h
[18] = test system: Streptococcus pneumoniae; test: Antibacterial activity against Streptococcus pneumoniae ATCC 6301 incubated for 24 hrs under aerobic condition by MABA; type: functional; details: ATCC 6301, 24 h, read-out: MIC100; in short: as §1
[19] = test system: Streptococcus pneumoniae; test: Bactericidal activity against Streptococcus pneumoniae ATCC 6301 incubated for 24 hrs under aerobic condition by MABA; type: functional; details: ATCC 6301, 24 h
[20] = test system: Klebsiella pneumoniae; test: Antibacterial activity against Klebsiella pneumoniae ATCC 12019 incubated for 24 hrs under aerobic condition by MABA; type: functional; details: ATCC 12019, 24 h, read-out: MIC100; in short: as §1
[21] = test system: Klebsiella pneumoniae; test: Bactericidal activity against Klebsiella pneumoniae ATCC 12019 incubated for 24 hrs under aerobic condition by MABA; type: functional; details: ATCC 12019, 24 h
[22] = test system: Acinetobacter baumannii; test: Antibacterial activity against Acinetobacter baumannii ATCC 19606 incubated for 24 hrs under aerobic condition by MABA; type: functional; details: ATCC 19606 = CIP 70.34 = JCM 6841, 24 h, read-out: MIC100; in short: as §1
[23] = test system: Acinetobacter baumannii; test: Bactericidal activity against Acinetobacter baumannii ATCC 19606 incubated for 24 hrs under aerobic condition by MABA; type: functional; details: ATCC 19606 = CIP 70.34 = JCM 6841, 24 h
[24] = test system: Escherichia coli; test: Antibacterial activity against Escherichia coli ATCC 10798 incubated for 24 hrs under aerobic condition by MABA; type: functional; details: ATCC 10798, 24 h, read-out: MIC100; in short: as §1
[25] = test system: Escherichia coli; test: Bactericidal activity against Escherichia coli ATCC 10798 incubated for 24 hrs under aerobic condition by MABA; type: functional; details: ATCC 10798, 24 h
[26] = test system: Streptococcus salivarius; test: Bactericidal activity against Streptococcus salivarius ATCC 6301 incubated for 24 hrs under aerobic condition by MABA; type: functional; details: ATCC 6301, 24 h
[27] = test system: Bacillus subtilis; test: Antibacterial activity against Bacillus subtilis ATCC 6051 incubated for 24 hrs under aerobic condition by MABA; type: functional; details: ATCC 6051, 24 h, read-out: MIC100; in short: as §1
[28] = test system: Bacillus subtilis; test: Bactericidal activity against Bacillus subtilis ATCC 6051 incubated for 24 hrs under aerobic condition by MABA; type: functional; details: ATCC 6051, 24 h
[29] = test system: Mycobacterium tuberculosis; test: Bactericidal activity against non-replicating Mycobacterium tuberculosis CDC1551 expressing tdTomato infected in mouse J774A.1 cells at 2 times MIC after 48 hrs by UV-Visible spectroscopic method; type: functional, organism-based
In short: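 J774A.1 macrophages are seeded at […] cells/well in DMEM and incubated overnight at 37 °C. They are infected with saline-washed Mtb CDC1551-tdTomato (10^6 bacteria, MOI ≈10), and extracellular bacteria are washed off with PBS. Treatment is at 2×MIC, with fluorescence emission read at 581 nm at 24, 48, 72 and 96 h. Survivors are confirmed by serial dilution and plating on 7H11.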

With CO[C@H]1/C=C/O[C@@]2(C)Oc3c(C)c(O)c4c(O)c(c(/C=N/N5CCN(C)CC5)c(O)c4c3C2=O)NC(=O)/C(C)=C\C=C\[C@H](C)[C@H](O)[C@@H](C)[C@@H](O)[C@@H](C)[C@H](OC(C)=O)[C@@H]1C [RIFAMPIN] the IC50 [1] was > 200 µg/mL, the MBC [2] was 0.01 µg/mL (≈ 0.0122 µM) and the MIC [3] was > 25 µg/mL. For the same molecule, the MBC [4] was > 25 µg/mL, the MBC [5] was 0.4 µg/mL (≈ 0.486 µM) and the MIC [6] was > 25 µg/mL. For the same molecule, the MBC [7] was > 25 µg/mL, the MBC [8] was 0.2 µg/mL (≈ 0.243 µM) and the MIC [9] was 0.15 µg/mL (≈ 0.182 µM). The MBC [10] was 0.2 µg/mL (≈ 0.243 µM), the MIC [11] was 6.25 µg/mL (≈ 7.59 µM) and the MBC [12] was 25 µg/mL (≈ 30.4 µM). For the same molecule, the MIC [13] was > 25 µg/mL, the MBC [14] was > 25 µg/mL and the MIC [15] was 0.78 µg/mL (≈ 0.948 µM). It also gave an MBC [16] of 1.56 µg/mL (≈ 1.9 µM), an MBC [17] of 0.78 µg/mL (≈ 0.948 µM) and an MIC [18] of 25 µg/mL (≈ 30.4 µM). The MBC [19] was > 25 µg/mL, the MIC [20] was 1.56 µg/mL (≈ 1.9 µM) and the MBC [21] was 3.13 µg/mL (≈ 3.8 µM). For the same molecule, the MIC [22] was 2.35 µg/mL (≈ 2.86 µM), the MBC [23] was 3.13 µg/mL (≈ 3.8 µM) and the MIC [24] was 3.13 µg/mL (≈ 3.8 µM). For the same molecule, the MBC [25] was 25 µg/mL (≈ 30.4 µM), the MBC [26] was > 25 µg/mL and the MIC [27] was 0.3 µg/mL (≈ 0.365 µM). For the same molecule, the MBC [28] was 0.4 µg/mL (≈ 0.486 µM) and the Activity [29] was “Active”.
